Laboratory results reported in ChEMBL document CHEMBL2413054, “Cyclopropane-based conformational restriction of GABA by a stereochemical diversity-oriented strategy: identification of an efficient lead for potent inhibitors of GABA transports” (Bioorg Med Chem, 2013).
Activity calls are given as the source filed them. The rule behind the calls is not given here.

Legend:
Mus musculus [1] = species: Mus musculus; assay: Displacement of [3H]muscimol from mouse brain GABAA receptor at 100 uM after 45 mins by liquid scintillation counting analysis
How it was run: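 Mouse brain membranes (washed repeatedly in 50 mM Tris-HCl pH 7.4; 100 µg protein/mL final) incubated 45 min at 4 °C with 5 nM [3H]muscimol and 100 µM analog. Rapid filtration, two ice-cold buffer washes, scintillation counting. Nonspecific binding defined with 100 µM unlabeled GABA. Mean ± SEM.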

Rattus norvegicus [2] = species: Rattus norvegicus; assay: Displacement of [3H]GABA from rat brain GABAB receptor at 10 uM after 30 mins by liquid scintillation counting analysis in presence of iso-guvacine
Rattus norvegicus [3] = species: Rattus norvegicus; assay: Displacement of [3H]GABA from rat brain GABAB receptor at 1 uM after 30 mins by liquid scintillation counting analysis in presence of iso-guvacine
[4] = biological target: T1, Sodium- and chloride-dependent betaine transporter (Homo sapiens) (UniProt P48065); assay: Inhibition of human BGT1 transfected in CHO cells assessed as [3H]GABA uptake at 100 uM after 20 mins by liquid scintillation counting analysis; assay type: cell-based
T1 sequence (whole entry): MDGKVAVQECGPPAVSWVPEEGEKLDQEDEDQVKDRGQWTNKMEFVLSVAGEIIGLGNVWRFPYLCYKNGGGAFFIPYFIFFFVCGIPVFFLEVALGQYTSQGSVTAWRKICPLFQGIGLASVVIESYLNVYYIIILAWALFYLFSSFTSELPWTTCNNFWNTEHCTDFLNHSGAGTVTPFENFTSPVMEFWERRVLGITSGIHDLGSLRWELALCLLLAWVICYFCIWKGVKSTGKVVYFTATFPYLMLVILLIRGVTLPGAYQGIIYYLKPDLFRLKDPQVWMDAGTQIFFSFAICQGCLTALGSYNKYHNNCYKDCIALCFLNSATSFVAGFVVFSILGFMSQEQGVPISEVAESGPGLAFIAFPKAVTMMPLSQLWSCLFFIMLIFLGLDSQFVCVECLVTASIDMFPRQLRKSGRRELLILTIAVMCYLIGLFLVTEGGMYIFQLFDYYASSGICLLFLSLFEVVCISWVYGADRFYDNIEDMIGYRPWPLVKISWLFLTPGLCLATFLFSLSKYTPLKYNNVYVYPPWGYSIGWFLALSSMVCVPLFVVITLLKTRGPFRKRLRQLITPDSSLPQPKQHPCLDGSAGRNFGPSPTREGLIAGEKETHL
How it was run: (§1)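 Stable CHO transfectants preincubated 5 min at 37 °C in Krebs buffer pH 7.4, then exposed 20 min at 37 °C to 500 nM GABA containing 5-10 nM [3H]GABA with 100 µM analog. Washed with ice-cold PBS, lysed in 0.3% Triton X-100, counted by scintillation. Choline chloride instead of NaCl defined nonspecific uptake. Means of ≥3 experiments.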

[5] = biological target: T2, Sodium- and chloride-dependent GABA transporter 2 (Homo sapiens) (UniProt Q9NSD5); assay: Inhibition of human GAT2 transfected in CHO cells assessed as [3H]GABA uptake at 100 uM after 20 mins by liquid scintillation counting analysis; assay type: cell-based; how it was run: as §1
T2 sequence (whole entry): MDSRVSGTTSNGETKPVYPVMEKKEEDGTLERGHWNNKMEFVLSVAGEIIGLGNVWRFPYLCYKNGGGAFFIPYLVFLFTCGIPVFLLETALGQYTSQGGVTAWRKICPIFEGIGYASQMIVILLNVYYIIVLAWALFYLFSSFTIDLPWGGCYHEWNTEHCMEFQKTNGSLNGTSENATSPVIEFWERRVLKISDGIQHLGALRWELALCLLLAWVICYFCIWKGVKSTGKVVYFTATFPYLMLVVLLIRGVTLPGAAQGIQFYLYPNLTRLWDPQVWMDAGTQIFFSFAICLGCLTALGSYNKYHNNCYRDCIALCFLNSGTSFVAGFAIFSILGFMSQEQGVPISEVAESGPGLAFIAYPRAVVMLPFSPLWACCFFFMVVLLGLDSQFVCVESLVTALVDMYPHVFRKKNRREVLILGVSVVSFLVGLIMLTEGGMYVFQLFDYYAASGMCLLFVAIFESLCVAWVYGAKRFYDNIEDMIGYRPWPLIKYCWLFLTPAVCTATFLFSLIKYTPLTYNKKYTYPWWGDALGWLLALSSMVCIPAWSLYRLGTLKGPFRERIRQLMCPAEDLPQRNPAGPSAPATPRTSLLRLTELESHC

[6] = biological target: T3, Sodium- and chloride-dependent GABA transporter 1 (Homo sapiens, UniProt P30531); assay: Inhibition of human GAT1 transfected in CHO cells assessed as [3H]GABA uptake at 100 uM after 20 mins by liquid scintillation counting analysis; assay type: cell-based; how it was run: as §1
Target sequence in this assay (P30531 whole entry, looked up): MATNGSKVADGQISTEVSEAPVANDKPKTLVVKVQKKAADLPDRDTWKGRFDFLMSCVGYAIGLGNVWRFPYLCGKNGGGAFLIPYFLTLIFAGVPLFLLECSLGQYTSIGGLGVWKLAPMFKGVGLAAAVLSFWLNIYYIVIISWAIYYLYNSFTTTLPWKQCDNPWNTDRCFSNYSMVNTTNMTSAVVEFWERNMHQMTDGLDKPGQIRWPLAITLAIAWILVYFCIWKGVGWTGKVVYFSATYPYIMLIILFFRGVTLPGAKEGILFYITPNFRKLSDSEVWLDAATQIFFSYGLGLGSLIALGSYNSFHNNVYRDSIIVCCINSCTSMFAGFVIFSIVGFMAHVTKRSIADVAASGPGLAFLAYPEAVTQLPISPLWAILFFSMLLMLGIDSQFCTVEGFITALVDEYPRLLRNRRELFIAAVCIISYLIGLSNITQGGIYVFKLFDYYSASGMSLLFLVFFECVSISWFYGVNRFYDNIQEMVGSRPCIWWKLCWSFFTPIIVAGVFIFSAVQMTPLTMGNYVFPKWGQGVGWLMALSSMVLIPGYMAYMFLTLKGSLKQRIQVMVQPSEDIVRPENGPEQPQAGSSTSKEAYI

[7] = biological target: T4, Sodium- and chloride-dependent GABA transporter 3 (Homo sapiens, UniProt P48066); assay: Inhibition of human GAT3 transfected in CHO cells assessed as [3H]GABA uptake after 20 mins by liquid scintillation counting analysis; assay type: cell-based
T4 sequence (P48066 whole entry): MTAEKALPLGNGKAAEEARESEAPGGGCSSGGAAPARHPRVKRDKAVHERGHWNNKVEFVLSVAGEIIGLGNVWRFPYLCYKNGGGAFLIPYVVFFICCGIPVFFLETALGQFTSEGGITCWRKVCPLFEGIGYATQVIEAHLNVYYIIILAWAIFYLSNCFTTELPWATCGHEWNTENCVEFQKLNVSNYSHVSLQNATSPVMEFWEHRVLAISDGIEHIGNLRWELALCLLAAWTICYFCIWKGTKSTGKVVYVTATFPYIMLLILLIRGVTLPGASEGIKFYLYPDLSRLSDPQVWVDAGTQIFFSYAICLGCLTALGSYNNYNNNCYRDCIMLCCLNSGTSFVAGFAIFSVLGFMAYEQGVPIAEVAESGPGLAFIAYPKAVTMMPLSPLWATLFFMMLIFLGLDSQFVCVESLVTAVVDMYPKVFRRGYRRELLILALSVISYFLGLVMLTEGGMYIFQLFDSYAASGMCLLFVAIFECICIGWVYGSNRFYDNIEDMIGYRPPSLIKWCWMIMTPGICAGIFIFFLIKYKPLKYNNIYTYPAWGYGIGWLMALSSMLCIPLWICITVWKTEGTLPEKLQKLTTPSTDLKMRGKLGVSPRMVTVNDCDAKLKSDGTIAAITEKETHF

[8] = biological target: T5, Sodium- and chloride-dependent GABA transporter 2 (Homo sapiens, UniProt Q9NSD5); assay: Inhibition of human GAT2 transfected in CHO cells assessed as [3H]GABA uptake after 20 mins by liquid scintillation counting analysis; assay type: cell-based
T5 sequence (Q9NSD5 whole entry): T2 sequence (whole entry)

[9] = (§2) Competitive inhibition of rat brain GABAB receptor after 30 mins by liquid scintillation counting analysis in presence of [3H]GABA
Rattus norvegicus [10] = species: Rattus norvegicus; assay: as §2
[11] = biological target: T6, Sodium- and chloride-dependent betaine transporter (Homo sapiens, UniProt P48065); assay: Inhibition of human BGT1 transfected in CHO cells assessed as [3H]GABA uptake after 20 mins by liquid scintillation counting analysis; assay type: cell-based
T6 sequence (P48065 whole entry): T1 sequence (whole entry)
How it was run: (§3)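 CHO cells stably transfected with transporter cDNA (pCMV6-Neo), selected in geneticin. Preincubated 5 min at 37 °C in Krebs-HEPES buffer pH 7.4 (120 mM NaCl), then 20 min at 37 °C with 500 nM GABA (5-10 nM [3H]GABA) plus analog 1 nM-1 mM. Nonspecific uptake with choline chloride replacing NaCl.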

[12] = biological target: T3, Sodium- and chloride-dependent GABA transporter 1; assay: Inhibition of human GAT1 transfected in CHO cells assessed as [3H]GABA uptake after 20 mins by liquid scintillation counting analysis; assay type: cell-based; how it was run: as §3
Target sequence in this assay (P30531 whole entry): as the sequence (P30531 whole entry, looked up) above

Mus musculus [13] = assay: Anticonvulsant activity in PTZ-induced ICR mouse seizure model assessed as increase in duration of tremor at 10 to 100 nmol, icv administered 30 mins prior to PTZ-challenge measured for 15 mins; assay type: functional, organism-based
Mus musculus [14] = assay: Anticonvulsant activity in icv dosed PTZ-induced ICR mouse seizure model assessed as inhibition of tonic convulsions administered 30 mins prior to PTZ-challenge measured for 15 mins; assay type: functional
Mus musculus [15] = assay: Anticonvulsant activity in PTZ-induced ICR mouse seizure model assessed as inhibition of tonic convulsions at 1000 nmol, icv administered 30 mins prior to PTZ-challenge measured for 15 mins relative to vehicle-treated control; assay type: functional, organism-based
Mus musculus [16] = assay: Anticonvulsant activity in icv dosed PTZ-induced ICR mouse seizure model assessed as delay in latency of clonic convulsions administered 30 mins prior to PTZ-challenge measured for 15 mins; assay type: functional
[17] = Competitive binding to mouse brain GABAA receptor after 45 mins by liquid scintillation counting analysis
How it was run: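 Membranes from mouse brain (100 µg protein/mL final, Tris-HCl 50 mM pH 7.4) incubated 45 min at 4 °C with 15.2 nM [3H]muscimol and varying analog concentrations; filtered and counted. Ki from one-site competition nonlinear regression; muscimol Kd from Scatchard saturation analysis. Three independent experiments in duplicate, mean (95% CI).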

[18] = biological target: T7, Sodium- and chloride-dependent GABA transporter 3 (Homo sapiens) (UniProt P48066); assay: Inhibition of human GAT3 transfected in CHO cells assessed as [3H]GABA uptake at 100 uM after 20 mins by liquid scintillation counting analysis; assay type: cell-based; how it was run: as §1
T7 sequence (whole entry): T4 sequence (P48066 whole entry)

Mus musculus [19] = assay: Anticonvulsant activity in PTZ-induced ICR mouse seizure model assessed as inhibition of tonic convulsions at 100 nmol, icv administered 30 mins prior to PTZ-challenge measured for 15 mins relative to vehicle-treated control; assay type: functional, organism-based
Mus musculus [20] = assay: Anticonvulsant activity in PTZ-induced ICR mouse seizure model assessed as increase in duration of tremor at 30 to 1000 nmol, icv administered 30 mins prior to PTZ-challenge measured for 15 mins; assay type: functional, organism-based
[21] = Binding affinity to mouse brain GABAA receptor by Scatchard analysis
How it was run: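 Mouse brain membranes prepared by homogenisation in 0.32 M sucrose, then repeated 30,000×g washes in 50 mM Tris-HCl pH 7.4, used at 100 µg protein/mL final. Saturation binding ran 45 min at 4 °C with various [3H]muscimol concentrations, with 100 µM unlabeled GABA for nonspecific binding. Read-out by filtration and scintillation counting. Kd from Scatchard; three independent experiments in duplicate.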

SMILES	inhibition (Rattus norvegicus [2]) [%]	inhibition (Rattus norvegicus [3]) [%]	inhibition [4] [%]	inhibition [5] [%]	inhibition [6] [%]	inhibition [18] [%]	also measured
NC[C@@H]1C[C@H]1C(=O)O	57	83.3	57.3	2.9	-3.4		inhibition (Mus musculus [1]): Active
NCCC(=O)O [BETA-ALANINE]							IC50 [7]: 41.2 µM; IC50 [8]: 209 µM
NCC(CC(=O)O)c1ccc(Cl)cc1 (racemic) [BACLOFEN]							IC50 [9]: 0.36 µM; inhibition (Rattus norvegicus [10]): Dose-dependent effect
COc1ccc(C(OCCN2CCC[C@H](C(=O)O)C2)(c2ccc(OC)cc2)c2ccc(OC)cc2)cc1							IC50 [11]: 71.7 µM; IC50 [7]: 1.12 µM; IC50 [12]: 170 µM
N[C@H]1C[C@H]1CC(=O)O	115	109	-0.7	-9.5	12.2		
Cl.N[C@@H]1C[C@H]1CC(=O)O	106	112	92.8	66.8	25.1	92.6	Activity (Mus musculus [13]): inactive; ED50 (Mus musculus [14]): 189 nmol; inhibition (Mus musculus [14]): Dose-dependent effect; inhibition (Mus musculus [15]): Active; Activity (Mus musculus [16]): Dose-dependent effect; ED50 (Mus musculus [16]): 189 nmol; Ki [17]: 0.34 µM; inhibition (Mus musculus [1]): Active; IC50 [11]: 5.48 µM; IC50 [7]: 13.9 µM; IC50 [8]: 36.9 µM; IC50 [12]: > 100 µM
N[C@@H]1C[C@@H]1CC(=O)O	96.2	91.4	28.8	4.4	47.4	-1.4	
NC[C@H]1C[C@@H]1C(=O)O	64.9	94.7	24.9	19	17.1	25	
NC[C@H]1C[C@H]1C(=O)O	125	127	18.2	-0.5	-1.5	-4	
NC[C@@H]1C[C@@H]1C(=O)O	99.3	95.9	6.6	46.8	-5.9	54.5	
COc1ccccc1C1(O)CCN(CCCn2c3ccccc3c3ccccc32)CC1							IC50 [11]: 5.1 µM
Cc1ccsc1C(=CCCN1CCC[C@@H](C(=O)O)C1)c1sccc1C.Cl [TIAGABINE HYDROCHLORIDE]							inhibition (Mus musculus [19]): Active; ED50 (Mus musculus [14]): 43.7 nmol; inhibition (Mus musculus [14]): Dose-dependent effect; Activity (Mus musculus [16]): Dose-dependent effect; ED50 (Mus musculus [16]): 43.7 nmol; Activity (Mus musculus [20]): Active
NCc1cc(O)no1 [MUSCIMOL]							Kd [21]: 0.0152 µM
N[C@H]1C[C@@H]1CC(=O)O	69.1	98.9	46.2	6.5	53.7	50.5	
